Some results are limits rather than exact numbers.

Experimental findings from ChEMBL document CHEMBL3785035, “Phase II Metabolic Pathways of Spectinamide Antitubercular Agents: A Comparative Study of the Reactivity of 4-Substituted Pyridines to Glutathione Conjugation” (Medchemcomm, 2016) are described below.

What all share (type): ADME, subcellular
Data set [1] can be described thus: Metabolic stability in rat liver S9 fraction assessed as parent compound remaining at 100 uM preincubated for 5 mins followed by glutathione addition measured after 2 hrs by LC-MS/MS analysis. The note with it: read-out: Stability. Put shortly: (§1)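 S9 (rat or human) at 10 mg/mL in 0.1 M potassium phosphate pH 7.4, with 1 mM MgCl2. Preincubated 5 min at 37 °C, 150 rpm, then started with glutathione (0.2 mM in incubation). Controls lacked glutathione. Sampled 0–120 min, quenched in ice-cold methanol with internal standard. Parent measured by HILIC LC-MS/MS and expressed as % of time zero. Mean with %CV.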

A short description of data set [2]: (§2) Metabolic stability in human liver S9 fraction assessed as parent compound remaining at 100 uM preincubated for 5 mins followed by PAPS addition measured after 2 hrs by LC-MS/MS analysis. The note with it: liver S9 fraction. Put shortly: (§3)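 Sulfation incubation: rat or human liver S9 at 2 mg/mL in 0.1 M potassium phosphate pH 7.4 with 1 mM MgCl2. Preincubated 5 min at 37 °C, then started with PAPS (0.2 mM in incubation). Controls lacked PAPS. Aliquots taken over 120 min and quenched in cold methanol with internal standard. LC-MS/MS read-out; parent remaining expressed against time zero.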

The nature of data set [3]: Metabolic stability in human liver S9 fraction assessed as parent compound remaining at 100 uM preincubated for 5 mins followed by glutathione addition measured after 2 hrs by LC-MS/MS analysis. The note with it: read-out: Stability. Put shortly:
as §1

The nature of data set [4]: Metabolic stability in human liver S9 fraction assessed as parent compound remaining at 100 uM preincubated for 5 mins followed by UDPGA addition measured after 2 hrs by LC-MS/MS analysis. The note with it: read-out: Stability. Put shortly:
(§4)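 Glucuronidation: 2 mg/mL rat or human S9 in 0.1 M potassium phosphate pH 7.4, activated with alamethicin (50 μg) 15 min on ice. Then 1 mM MgCl2 was added, with 5 min preincubation at 37 °C. Started with UDPGA (5 mM in incubation); controls without UDPGA. Samples taken to 120 min and quenched with methanol plus internal standard. LC-MS/MS; % parent relative to time zero.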

Data set [5] is described as follows: Half life in rat liver S9 fraction at 100 uM preincubated for 5 mins followed by glutathione addition measured after 2 hrs by LC-MS/MS analysis. Put shortly: as §1
Data set [6] can be described thus: (§5) Metabolic stability in rat liver S9 fraction assessed as parent compound remaining at 100 uM preincubated for 5 mins followed by PAPS addition measured after 2 hrs by LC-MS/MS analysis. The note with it: liver S9 fraction, read-out: Stability. Put shortly:
as §3

A short description of data set [7]: Half life in human liver S9 fraction at 100 uM preincubated for 5 mins followed by glutathione addition measured after 2 hrs by LC-MS/MS analysis. Put shortly:
as §1

The nature of data set [8]: Metabolic stability in rat liver S9 fraction assessed as parent compound remaining at 100 uM preincubated for 5 mins followed by UDPGA addition measured after 2 hrs by LC-MS/MS analysis. The note with it: read-out: Stability. Put shortly: as §4
Data set [9] deals with Liver. The description is as §2. The note with it: s9, 2 h, 100 µM. Put shortly: as §3
Data set [10] concerns Liver. Described as §5. The note with it: s9, 2 h, 100 µM. Put shortly:
as §3

Consider `CN[C@@H]1[C@H](O)[C@H](NC)[C@H]2O[C@]3(O)[C@H](O[C@@H]2[C@H]1O)O[C@H](C)C[C@H]3NC(=O)Cc1ccc(Cl)cn1`, for which the remaining at 2 h, 100 µM in [1] was 99.4%; in [2] it was over 96%; in data set [3] it was 99.9%; in data set [4], over 93%; in [6], over 95%; in [8], over 93%. For the same molecule, the half-life at 100 µM in data set [5] and in [7] was over 50 h throughout.

As to `CN[C@@H]1[C@H](O)[C@H](NC)[C@H]2O[C@]3(O)[C@H](O[C@@H]2[C@H]1O)O[C@H](C)C[C@H]3NC(=O)Cc1cc(Cl)c(OC)cn1`, the remaining at 2 h, 100 µM is 81.1% in [1]; over 96% in data set [2]; 98.8% in data set [3]; over 93% in data set [4]; over 95% in data set [6]; over 93% in data set [8]. Also, the half-life at 100 µM in [5] was 6.7 h; in data set [7] it was over 50 h.

With `CN[C@@H]1[C@H](O)[C@H](NC)[C@H]2O[C@]3(O)[C@H](O[C@@H]2[C@H]1O)O[C@H](C)C[C@H]3NC(=O)Cc1ccc(F)cn1`, the remaining at 2 h, 100 µM in [1] was 96.6%; in data set [2], over 96%; in [3], 98.7%; in data set [4], over 93%; in data set [6], over 95%; in [8], over 93%. Moreover, the half-life at 100 µM was 32.6 h in data set [5] and over 50 h in data set [7].

With `CN[C@@H]1[C@H](O)[C@H](NC)[C@H]2O[C@]3(O)[C@H](O[C@@H]2[C@H]1O)O[C@H](C)C[C@H]3NC(=O)Cc1cc(Cl)c(C)cn1`, the remaining at 2 h, 100 µM in data set [1] was 12.9%; in data set [3], 93.5%; in data set [4] it was over 93%; in [8], over 93%. Besides, the results for the Stability in data set [9] and in data set [10] were 91% and “Stable”, respectively. The results for the half-life at 100 µM in data set [5] and in data set [7] were 0.66 h and 23 h, respectively.

Regarding `CN[C@@H]1[C@H](O)[C@H](NC)[C@H]2O[C@]3(O)[C@H](O[C@@H]2[C@H]1O)O[C@H](C)C[C@H]3NC(=O)Cc1ccc(O)cn1`, the remaining at 2 h, 100 µM in [1] was 98.6%; in [2] it was over 96%; in data set [3], 99.9%; in data set [4], over 93%; in [6] it was over 95%; in data set [8] it was over 93%. Moreover, the half-life at 100 µM in [5] and in data set [7] was over 50 h throughout.

For `CN[C@@H]1[C@H](O)[C@H](NC)[C@H]2O[C@]3(O)[C@H](O[C@@H]2[C@H]1O)O[C@H](C)C[C@H]3NC(=O)Cc1cc(Cl)c(F)cn1`, the remaining at 2 h, 100 µM is 98.6% in data set [1]; over 96% in [2]; 98.6% in data set [3]; over 93% in [4]; over 95% in [6]; over 93% in data set [8]. Moreover, the half-life at 100 µM in [5] and in data set [7] was over 50 h throughout.

In the case of `CC(=O)Nc1ccc(O)cc1` [ACETAMINOPHEN], the values for the remaining at 2 h, 100 µM in data set [1] and in data set [3] were 43% and 74.5%, respectively. In addition, the half-life at 100 µM in data set [5] was 1.48 h; in [7] it was 4.4 h.

Consider `CN[C@@H]1[C@H](O)[C@H](NC)[C@H]2O[C@]3(O)[C@H](O[C@@H]2[C@H]1O)O[C@H](C)C[C@H]3NC(=O)Cc1cc(Cl)ccn1`, for which the remaining at 2 h, 100 µM is 71.9% in data set [1], 98.7% in [3], over 93% in data set [4] and over 93% in data set [8]. The Stability in [9] was over 96%; in data set [10], 88%. Besides, the values for the half-life at 100 µM in data set [5] and in [7] were 3.35 h and over 50 h, respectively.

Consider `CN[C@@H]1[C@H](O)[C@H](NC)[C@H]2O[C@]3(O)[C@H](O[C@@H]2[C@H]1O)O[C@H](C)C[C@H]3NC(=O)Cc1ccccn1`, for which the remaining at 2 h, 100 µM is 99.8% in data set [1], 96.7% in data set [3], over 93% in [4] and over 93% in [8]. In addition, the Stability was over 96% in data set [9] and 89% in data set [10]. The values for the half-life at 100 µM in data set [5] and in data set [7] were over 50 h and 38 h, respectively.

As a reminder, the half-life is how long it takes for the measured level to halve. A high value points to slow loss.
